Screening data as filed in PubChem BioAssay.
Not all results are given here.
HKDC1 act – HKDC1 (human) hexokinase activation; activity change, negative = activation, % at 20 µM; recombinant HKDC1, G6PDH/diaphorase resazurin fluorescence; stronger effect = lower value; Q2TB90; 0.056% of 340,000 active; AID 493187;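 active means activation of 40% or more at 20 µM, a change of -40% or lower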
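Material – in-house human HKDC1 enzyme, G6PDH and diaphorase coupling enzymes · Input – HKDC1 at 5 µg/mL final · Buffer or medium – pH 8.0 Tris with MgCl2 · Dosing – single compound dose of 20 µM, 1% DMSO final · Incubation – 90 min, room temperature · Technique – resorufin fluorescence from 100 µM resazurin, NADP 1 mM, Ex 525/Em 613 nm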
Starred values were filed as active, the others as inactive.

SMILES	HKDC1 act
NC(=O)c1ccc(N=Cc2c(O)n(Cc3ccco3)c(=O)[nH]c2=O)cc1	36.2
COc1ccc(/C=C2\C(=O)NC(=S)N(C)C2=O)cc1C	36.4
CCN(CC)CCCNC(=O)c1c(O)c2ccccc2n(Cc2ccccc2)c1=O	83.3
Cc1cc(O)c2c(c1)C(=O)C13C(=C2O)C(=O)[C@H]2[C@@H](O)[C@@H]1[C@H]1[C@H](O)[C@@H]3C(=O)C3=C(O)c4c(O)cc(C)cc4C(=O)C312 (stereo partly drawn)	67.4
N#CC1=C(N)Oc2c(c(=O)sc3ccccc23)C1c1ccncc1 (stereo not drawn)	-57.7*
O=C1NC(=S)NC(=O)C1=Cc1ccc2c(c1)CCN2CCCCl	59.0
Nc1c(Br)cc2c3c(cccc13)-c1ccccc1-2	70.5
COC(=O)C1=C(C(=O)OC)SC2(S1)C(C(=O)OC)=C(C(=O)OC)Sc1c2ssc1=O	-108.7*
O=C1CC=C2C3CC4N(CCC45c4cc(O)c(O)cc4N1C25)CC3=CCBr (stereo not drawn)	44.6
Cc1cccc(N2C(=O)NC(=O)/C(=C\c3cc(C)n(-c4sc5c(c4C#N)CCCC5)c3C)C2=O)c1C	72.4
Cn1c(=O)c2c(nc(N/N=C/c3c(O)n(C4CCCCC4)c(=S)[nH]c3=O)n2C)n(C)c1=O	-46.3*
Nc1cnn(-c2ccccc2)c(=O)c1Cl	44.7
O=C1NC(=S)N(c2ccc(F)cc2)C(=O)/C1=C\c1ccoc1	50.9
COc1cc2c(cc1OC)-c1c(OC)c(OC)c(OC)c3ccnc(c13)C2=O	49.5
Cc1ccc(OP2(=O)Nc3cc(C)c(C)cc3S2)cc1 (stereo not drawn)	-40.7*
Cn1ncnc2c(=O)n(C)c(=O)nc1-2	69.0
Cc1cc(/C=C2\C(=O)NC(=O)N(c3ccc(Cl)cc3)C2=O)c(C)n1-c1sc2c(c1C#N)CCCC2	68.9
O=c1c2ccccc2[se]n1-c1ccccc1	-115.9*
CC(=NNC(=S)N1CC2CCC(CC2)C1)c1nccs1	-43.2*
